From PubChem
Most compounds without a hit are left out; they make up all but 1.9% or so of the library.
Runt-CBFb FRET: inhibitors of RUNX1 Runt–CBFb binding, primary screen, biochemical, FRET, Cerulean-Runt, Venus-CBFb, uHTS | Runt-related transcription factor 1 (Homo sapiens) + Core-binding factor subunit beta … | Cerulean-Runt/Venus-CBFb FRET ratio 530/480, 1 h | inhibition, % at 20 µM | 220,000 tested, 0.46% active;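 active means inhibition over about 50% at 20 µM in the single-dose screen, limit read from the data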;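 further: 0% = DMSO wells and 100% = excess unlabeled CBFb competitor control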
Target sequence (Q01196 whole entry, looked up): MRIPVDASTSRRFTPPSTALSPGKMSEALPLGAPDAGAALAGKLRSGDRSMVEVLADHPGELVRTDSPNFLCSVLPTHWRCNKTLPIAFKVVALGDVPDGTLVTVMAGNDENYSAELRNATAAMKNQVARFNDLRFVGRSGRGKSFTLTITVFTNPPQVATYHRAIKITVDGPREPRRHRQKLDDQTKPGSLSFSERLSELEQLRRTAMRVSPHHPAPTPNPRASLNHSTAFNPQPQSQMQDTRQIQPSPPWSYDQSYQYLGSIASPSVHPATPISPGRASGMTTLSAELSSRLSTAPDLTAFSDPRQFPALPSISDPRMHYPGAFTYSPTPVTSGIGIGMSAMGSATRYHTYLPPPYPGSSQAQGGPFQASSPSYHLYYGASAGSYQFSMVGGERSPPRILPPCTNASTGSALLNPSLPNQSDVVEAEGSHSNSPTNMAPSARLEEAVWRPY
Target sequence (Q13951 whole entry, looked up): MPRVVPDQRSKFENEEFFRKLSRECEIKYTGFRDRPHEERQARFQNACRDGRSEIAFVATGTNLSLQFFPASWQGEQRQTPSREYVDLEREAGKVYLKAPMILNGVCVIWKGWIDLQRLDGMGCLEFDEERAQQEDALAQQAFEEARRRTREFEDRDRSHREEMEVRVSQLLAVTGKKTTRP
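test system = Cerulean-tagged RUNX1 Runt domain (FRET donor) fusion protein | reagent = Venus-CBFb binding partner, 100 nM | incubation = protein complex preformed 1 h, compound exposure 1 h, room temperature, dark | detection = FRET fluorescence | read-out basis = loss of energy transfer signal | controls = 5 µM unlabeled CBFb as full-inhibition high control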
CaV13 ICDI inh: Primary screen for inhibitors of IQ motif and Ca2+-dependent inactivation inhibitor domain binding in CACNA1D, Förster resonance energy transfer in living cells, …. HEK cells, CFP/YFP FRET ICDI-IQ, plate reader, 10 min; percent FRET-ratio fall versus neutral wells. inhibition, % at 12.3 µM. 340,000 tested, 0.098% active. AID 743397;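 active means mean replicate inhibition of at least 30% and at least 1% of replicates passing that level; inconclusive means only one of the two criteria is met; inactive means neither criterion is met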;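 further: 0% = median of the neutral control wells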
RanGTP-Impb inh: inhibitors of RanGTP-importin-beta interaction, primary screen, biochemical, FRET, CFP-Ran, YFP-importin-beta, homogeneous | Ran GTPase (GTP-bound) - importin-beta complex | cell-free CFP-Ran/YFP-importin-beta FRET ratio | inhibition, % (test concentration not listed) | 300,000 tested, 1.1% active | AID 2216, 2009;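 active means more than half of the replicate wells show a fall in the fluorescence ratio signal beyond about 16%, limit read from the data, passing the limit was not always enough; inconclusive means exactly half of the replicate wells pass the set limit; inactive means fewer than half of replicates pass the limit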;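 further: 0% = DMSO wells and 100% = Ran loaded with GDP instead of GTP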
HDAC3 inh: HDAC3 deacetylase inhibitors, primary screen, biochemical, fluorescence, cell-free homogeneous | 320,000 tested, 0.15% active | inhibition, % at 8.3 µM | recombinant HDAC3, fluorogenic peptide/trypsin coupled | Histone deacetylase 3 (Homo sapiens), O15379 | AID 2718, 2010; in the data active means inhibition above about 26%, passing the limit was not always enough; inconclusive means no clear call, values can overlap the other calls
Runt-SMMHC FRET: inhibitors of RUNX1 Runt–CBFb-SMMHC binding, primary screen, biochemical, FRET, Cerulean-Runt, Venus-CBFb-SMMHC, uHTS; AID 1434, 2008; inhibition, % at 20 µM; Cerulean-Runt/Venus-CBFb-SMMHC FRET ratio 530/480, 1 h; 220,000 tested, 0.74% active;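 active means mean inhibition across duplicate retests at 20 µM reaching about 50%, limit read from the data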;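 further: 0% = DMSO wells and 100% = wells with excess untagged CBFb-SMMHC; inhibitors lower the FRET ratio by blocking Runt binding to CBFb-SMMHC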
LANA-H2A inh: blockers of LANA interaction with H2A/H2B – biochemical, FP readout, HTS, primary screen; Protein LANA1 (Human herpesvirus 8 type P (isolate GK18)), Q9QR71; cell-free LANA-H2A/H2B peptide, fluorescence polarization; inhibition, % (no concentration beside the values); 320,000 tested, 0.6% active; in the data active means inhibition mostly above about 10%, no sharp cut-off; inactive means mostly below about 6.7%
Starred values were filed as active, the others as inactive; ? = inconclusive; · = no result shown; + = active, no number; ! = a repeat was not active.

SMILES | Runt-CBFb FRET | CaV13 ICDI inh | RanGTP-Impb inh | HDAC3 inh | Runt-SMMHC FRET | LANA-H2A inh
CC(NC(=O)c1cc(COc2c(F)cccc2F)on1)c1cnn(-c2ccccc2)c1 (stereo not given) | -3.7 | -5.1 | 5.4 | 1.0 | -0.3 | 46.6*
CN(C)c1nc(N(C)C)nc(N(C)C)n1 | -0.1 | -6.3 | -1.3 | -6.1 | 1.8 | 19.0*!
NC(=O)c1ccc(N=Cc2ccc([N+](=O)[O-])s2)cc1 | 0.2 | -4.7 | · | 8.0 | -1.8 | 16.6*
C/C=C/C(O)c1ccc2ccccc2c1 (stereo not given) | · | · | 2.5 | 4.0 | · | -2.0
Cc1cc(=O)oc2cc(NC(=O)CN3C(=O)NC(C)(c4ccccc4)C3=O)ccc12 (stereo not given) | · | -3.3 | · | -40.7 | · | 2.0
COc1ccc(C)c2sc(NC(=O)CCS(=O)(=O)c3ccccc3)nc12 | · | -1.9 | 2.4 | -7.4 | · | 103.4*
Nc1nnc(SCCCOc2ccc(F)cc2)s1 | · | -6.4 | 1.8 | -1.5 | · | 25.3*
O=C1c2ccccc2NC(c2cccnc2)N1c1ccccc1F (stereo not given) | 4.6 | -8.1 | 0.0 | -32.0 | 6.2 | -0.9
COC(=O)C1=CN(C2CC2)C=C(C(=O)OC)C1c1ccc(C(=O)OC)cc1 | 106.8* | -5.0 | 52.2* | -48.3 | 60.3* | -5.5
CSc1ccccc1NC(=O)C1CCN(S(C)(=O)=O)CC1 | · | -4.6 | -3.6 | -1.6 | · | -0.4
Cc1cc(C)c(C)c(S(=O)(=O)NCCCN2CCOCC2)c1C | -1.0 | 2.0 | -1.2 | -1.1 | -1.3 | 2.4
O=S(=O)(Nc1ccc(S(=O)(=O)Nc2nccs2)cc1)c1ccc(Br)cc1 | · | -3.1 | 6.6 | 43.1* | · | -4.7
CSc1ccccc1N1CCN(C(=O)Nc2ccc3c(c2)NC(=O)CO3)CC1 | -0.2 | -5.9 | -3.4 | 9.8 | -2.3 | 0.3
COc1ccc(OC)c(NC(=S)NCCCN2CCOCC2)c1 | -2.5 | -17.6 | -6.6 | · | -3.9 | -11.8
N#CC1=C(N)Oc2cc(N)ccc2C1c1cc(Br)cs1 (stereo not given) | · | -6.1 | -8.7 | -2.0 | · | -1.7
CCc1cc(=O)oc2cc(C)c(CN3CCCC3)c(O)c12 | -4.1 | -5.4 | -7.1 | 0.3 | -20.6 | 1.8
COc1ccc(N2CCN(C(=O)CNC(=O)c3cccs3)CC2)cc1 | · | -2.2 | 4.5 | 3.1 | · | 1.8
Cc1ccc(-c2ccc(/C=N\NC(=O)c3cc4c(ccc5ccccc54)o3)o2)cc1[N+](=O)[O-] | -0.7 | · | 3.9 | -4.4 | -8.4 | 0.1
CCC1CCCCN1C(=O)COc1ccc2c3c(c(=O)oc2c1)CCC3 (stereo not given) | · | -6.4 | · | -8.6 | · | 31.5*
CC12COC3(C(=O)Nc4ccc5ccccc5c4)CC1CCC32C (stereo not given) | -0.9 | 5.5 | -2.7 | 3.5 | 3.3 | 31.8*
COc1cc(C(=O)NNC(=O)CCOc2ccccc2)cc(OC)c1OC | · | -11.0 | · | -5.5 | · | 16.8*
CCOc1ccc(NC(=O)NC2CCCc3ccccc32)cc1 (stereo not given) | · | -2.1 | 0.2 | -2.6 | · | 3.7
CCc1cccc(NC(=O)CSC2=NS(=O)(=O)c3ccccc32)c1 | 7.4 | -6.5 | -5.3 | 36.3* | 5.3 | -7.1
COc1ccc(OCCCC(=O)OCC(=O)Nc2sccc2C(N)=O)cc1 | · | -1.7 | ? | · | · | ·
C=C(C)Cc1c(C)c(C#N)c2nc3ccccc3n2c1N1CCCCC1 | 14.2 | -4.5 | 28.8* | -1.7 | 32.5 | -2.3
Cc1ccsc1C1NC(=O)c2c(sc3c2CCCC3)N1 (stereo not given) | 10.7 | · | 5.2 | 2.8 | 15.7 | 3.5
